Assay results from ChEMBL document CHEMBL3046428, “Isolation, characterization and antifungal activity of major constituents of the Himalayan lichen Parmelia reticulata Tayl” (2011).
In brackets after ≈: the same amount, converted by molar mass.

Key:
Assay type in all cases: functional
[1] = tested on: Rhizoctonia solani; assay: Antifungal activity against Rhizoctonia solani assessed as growth inhibition at 125 ug/ml by poisoned food technique
In short: (§1)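 Poisoned-food assay on PDA. Test material was diluted in acetone and mixed into molten medium at final 250, 125 or 62.5 μg/mL, with 1 mL acetone as control. Plates received a 5 mm mycelial disc from the front of a 2-week-old colony and were incubated at 28 °C until control growth was nearly complete. Colony diameter was measured, giving %I = (C−T)/C×100. Mean ± SD of four replicates.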

[2] = tested on: Macrophomina phaseolina; assay: Antifungal activity against Rhizoctonia bataticola assessed as growth inhibition by poisoned food technique; conditions: read-out: ED50 (the source's name)
In short: (§2)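 ED50 from poisoned-food growth inhibition on PDA at 250, 125 and 62.5 μg/mL in medium, with an acetone control. Plates were inoculated with a 5 mm mycelial disc, incubated at 28 °C, and colony diameter was measured in quadruplicate. Percent inhibition was corrected by Abbott's formula, using a correction factor from the 9 cm dish diameter, and ED50 (μg/mL) was derived by probit analysis.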

[3] = tested on: Globisporangium debaryanum; assay: Antifungal activity against Pythium debaryanum assessed as growth inhibition by poisoned food technique; conditions: read-out: ED50 (the source's name); in short: as §2
[4] = tested on: Athelia rolfsii; assay: Antifungal activity against Athelia rolfsii assessed as growth inhibition at 62.5 ug/ml by poisoned food technique; conditions: Agroathelia rolfsii; in short: as §1
[5] = tested on: Rhizoctonia solani; assay: Antifungal activity against Rhizoctonia solani assessed as growth inhibition by poisoned food technique; conditions: read-out: ED50 (the source's name); in short: as §2
[6] = tested on: Macrophomina phaseolina; assay: Antifungal activity against Rhizoctonia bataticola assessed as growth inhibition at 250 ug/ml by poisoned food technique; in short: as §1
[7] = tested on: Rhizoctonia solani; assay: Antifungal activity against Rhizoctonia solani assessed as growth inhibition at 62.5 ug/ml by poisoned food technique; in short: as §1
[8] = tested on: Athelia rolfsii; assay: Antifungal activity against Athelia rolfsii assessed as growth inhibition by poisoned food technique; conditions: Agroathelia rolfsii; read-out: ED50 (the source's name); in short: as §2
[9] = tested on: Athelia rolfsii; assay: Antifungal activity against Athelia rolfsii assessed as growth inhibition at 125 ug/ml by poisoned food technique; conditions: Agroathelia rolfsii; in short: as §1
[10] = tested on: Macrophomina phaseolina; assay: Antifungal activity against Rhizoctonia bataticola assessed as growth inhibition at 125 ug/ml by poisoned food technique; in short: as §1
[11] = tested on: Fusarium udum; assay: Antifungal activity against Fusarium udum assessed as growth inhibition at 125 ug/ml by poisoned food technique; in short: as §1
[12] = tested on: Pythium aphanidermatum; assay: Antifungal activity against Pythium aphanidermatum assessed as growth inhibition at 125 ug/ml by poisoned food technique; in short: as §1
[13] = tested on: Globisporangium debaryanum; assay: Antifungal activity against Pythium debaryanum assessed as growth inhibition at 125 ug/ml by poisoned food technique; in short: as §1
[14] = tested on: Globisporangium debaryanum; assay: Antifungal activity against Pythium debaryanum assessed as growth inhibition at 62.5 ug/ml by poisoned food technique; in short: as §1
[15] = tested on: Fusarium udum; assay: Antifungal activity against Fusarium udum assessed as growth inhibition by poisoned food technique; conditions: read-out: ED50 (the source's name); in short: as §2
[16] = tested on: Rhizoctonia solani; assay: Antifungal activity against Rhizoctonia solani assessed as growth inhibition at 250 ug/ml by poisoned food technique; in short: as §1
[17] = tested on: Pythium aphanidermatum; assay: Antifungal activity against Pythium aphanidermatum assessed as growth inhibition at 250 ug/ml by poisoned food technique; in short: as §1
[18] = tested on: Globisporangium debaryanum; assay: Antifungal activity against Pythium debaryanum assessed as growth inhibition at 250 ug/ml by poisoned food technique; in short: as §1
[19] = tested on: Fusarium udum; assay: Antifungal activity against Fusarium udum assessed as growth inhibition at 250 ug/ml by poisoned food technique; in short: as §1
[20] = tested on: Pythium aphanidermatum; assay: Antifungal activity against Pythium aphanidermatum assessed as growth inhibition at 62.5 ug/ml by poisoned food technique; in short: as §1
[21] = tested on: Fusarium udum; assay: Antifungal activity against Fusarium udum assessed as growth inhibition at 62.5 ug/ml by poisoned food technique; in short: as §1
[22] = tested on: Macrophomina phaseolina; assay: Antifungal activity against Rhizoctonia bataticola assessed as growth inhibition at 62.5 ug/ml by poisoned food technique; in short: as §1
[23] = tested on: Athelia rolfsii; assay: Antifungal activity against Athelia rolfsii assessed as growth inhibition at 250 ug/ml by poisoned food technique; conditions: Agroathelia rolfsii; in short: as §1
[24] = tested on: Pythium aphanidermatum; assay: Antifungal activity against Pythium aphanidermatum assessed as growth inhibition by poisoned food technique; conditions: read-out: ED50 (the source's name); in short: as §2

Row | SMILES | inhibition at 125 µg/mL [1] [%] | EC50 [2] [µg/mL] | EC50 [3] [µg/mL] | inhibition at 62.5 µg/mL [4] [%] | EC50 [5] [µg/mL] | inhibition at 250 µg/mL [6] [%] | inhibition at 62.5 µg/mL [7] [%] | EC50 [8] [µg/mL] | inhibition at 125 µg/mL [9] [%] | inhibition at 125 µg/mL [10] [%] | inhibition at 125 µg/mL [11] [%] | inhibition at 125 µg/mL [12] [%] | inhibition at 125 µg/mL [13] [%] | inhibition at 62.5 µg/mL [14] [%] | EC50 [15] [µg/mL] | inhibition at 250 µg/mL [16] [%] | inhibition at 250 µg/mL [17] [%] | inhibition at 250 µg/mL [18] [%] | inhibition at 250 µg/mL [19] [%] | inhibition at 62.5 µg/mL [20] [%] | other results
1 | COC(=O)c1c(C)cc(OC(=O)c2c(C)cc(O)c(C=O)c2O)c(C)c1O [ATRANORIN] | 62 | 58.8 (≈ 157 µM) | 44.8 (≈ 120 µM) | 67.3 | 64.6 (≈ 173 µM) | 80 | 40 | 39.7 (≈ 106 µM) | 89.7 | 67.7 | 81.3 | 43 | 78 | 56.3 | 50.3 (≈ 134 µM) | 81.3 | 60.3 | 89.7 | 90 | 22 | inhibition at 62.5 µg/mL [21]: 50%; inhibition at 62.5 µg/mL [22]: 44.3%; inhibition at 250 µg/mL [23]: 100%; EC50 [24]: 105 µg/mL (≈ 280 µM)
2 | COC(=O)c1c(C)cc(O)c(C)c1O [ATRARIC ACID] | 67 | 77.2 (≈ 394 µM) | 57 (≈ 290 µM) | 33 | 57.5 (≈ 293 µM) | 90.3 | 46 | 80.2 (≈ 409 µM) | 50 | 50.3 | 50 | 50 | 72.3 | 44 | 82.3 (≈ 420 µM) | 80.3 | 88.3 | 89.3 | 80.5 | 22.3 | inhibition at 62.5 µg/mL [21]: 26.7%; inhibition at 62.5 µg/mL [22]: 28.3%; inhibition at 250 µg/mL [23]: 74.3%; EC50 [24]: 81.5 µg/mL (≈ 415 µM)
3 | COc1cc(C)c(C(=O)Oc2cc(C)c(C(=O)O)c(O)c2C)c(O)c1C=O [BAEOMYCESIC ACID] | 61.4 | 150 (≈ 400 µM) | 144 (≈ 383 µM) | 32.2 | 71.3 (≈ 190 µM) | 49.1 | 33.4 | 86.7 (≈ 231 µM) | 44.4 | 28.4 | 47.1 | 29.3 | 38.2 | 18.3 | 110 (≈ 293 µM) | 81.6 | 44.4 | 77.1 | 57.9 | 11.4 | inhibition at 62.5 µg/mL [21]: 33.5%; inhibition at 62.5 µg/mL [22]: 17.1%; inhibition at 250 µg/mL [23]: 72.4%; EC50 [24]: 149 µg/mL (≈ 398 µM)
4 | CCOC(=O)c1c(C)cc(O)c(C=O)c1O [ETHYL HEMATOMMATE] | 33.5 | 117 (≈ 523 µM) | 128 (≈ 573 µM) | 28.4 | 125 (≈ 557 µM) | 53.4 | 15.3 | 99 (≈ 441 µM) | 47.5 | 42.8 | 13.5 | 32.6 | 26.3 | 15.1 | 250 (≈ 1120 µM) | 55.5 | 50.4 | 56.5 | 27.4 | 13.1 | inhibition at 62.5 µg/mL [21]: 6.4%; inhibition at 62.5 µg/mL [22]: 27.4%; inhibition at 250 µg/mL [23]: 61%; EC50 [24]: 133 µg/mL (≈ 592 µM)
5 | COc1cc(C)c2c(=O)c3c(O)cc(OC)cc3oc2c1 [LICHEXANTHONE] | 29.4 | 134 (≈ 467 µM) | 149 (≈ 520 µM) | 16.7 | 202 (≈ 707 µM) | 50 | 19.6 | 273 (≈ 955 µM) | 23.2 | 30.3 | 24.5 | 23.4 | 28.4 | 9.03 | 151 (≈ 528 µM) | 41 | 42.7 | 42 | 53.3 | 13 | inhibition at 62.5 µg/mL [21]: 20.3%; inhibition at 62.5 µg/mL [22]: 11.4%; inhibition at 250 µg/mL [23]: 37.3%; EC50 [24]: 174 µg/mL (≈ 608 µM)
6 | COC(=O)c1c(C)cc(O)c(C=O)c1O [METHYL HAEMATOMMATE] | 72.6 | 52.9 (≈ 252 µM) | 88.2 (≈ 420 µM) | 44.2 | 50.5 (≈ 240 µM) | 78.2 | 50.6 | 60.3 (≈ 287 µM) | 66.6 | 61.4 | 50.5 | 46.4 | 47.3 | 34 | 71.2 (≈ 339 µM) | 81.7 | 69.3 | 71.3 | 67.3 | 24.4 | inhibition at 62.5 µg/mL [21]: 46.5%; inhibition at 62.5 µg/mL [22]: 53.1%; inhibition at 250 µg/mL [23]: 89.2%; EC50 [24]: 90.6 µg/mL (≈ 431 µM)
7 | CCOC(=O)c1c(C)cc(O)cc1O [ORSELLINIC ACID, ETHYL ESTER] | 68.1 | 114 (≈ 580 µM) | 72.5 (≈ 370 µM) | 28.3 | 58.3 (≈ 297 µM) | 67.2 | 44.4 | 82.7 (≈ 421 µM) | 50.5 | 28 | 32.5 | 50.4 | 61.2 | 28.3 | 98.2 (≈ 501 µM) | 90.4 | 83.3 | 91.4 | 79.4 | 18.5 | inhibition at 62.5 µg/mL [21]: 17.3%; inhibition at 62.5 µg/mL [22]: 16.4%; inhibition at 250 µg/mL [23]: 78%; EC50 [24]: 86.9 µg/mL (≈ 443 µM)
